From ChEMBL document CHEMBL1777788, “Synthesis and in vitro antimicrobial activities of new (cyano-NNO-azoxy)pyrazole derivatives” (2011)
In brackets after ≈: the same amount, converted by molar mass.

What was measured:
Candida parapsilosis [1] = assay: Antimicrobial activity against Candida parapsilosis ATCC 22019 after 48 hrs by microdilution broth method; type: functional; settings: Lodderomyces parapsilosis, ATCC 22019, 48 h
Procedure, shortened: (§1)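 Yeasts were grown overnight on Sabouraud dextrose agar at 35°C, suspended in water, and adjusted at 530 nm to McFarland 0.5 (approximately 1-5 x 10^6 CFU/ml). They were then diluted 1:100 and 1:20 in RPMI 1640 with 0.165 M MOPS and 2% glucose. Compound in DMSO was tested at ten concentrations, 0.25–256 mg/L, with incubation at 35°C. At 48 h, MIC was read spectrophotometrically as 50% turbidity reduction versus growth control.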

Candida albicans [2] = assay: Antimicrobial activity against Candida albicans isolate 31 after 48 hrs by microdilution broth method; type: functional; settings: isolate 31, 48 h; procedure, shortened: as §1
Candida albicans [3] = assay: Antimicrobial activity against Candida albicans isolate 41 after 48 hrs by microdilution broth method; type: functional; settings: isolate 41, 48 h; procedure, shortened: as §1
Candida albicans [4] = assay: Antimicrobial activity against Candida albicans isolate 47 after 48 hrs by microdilution broth method; type: functional; settings: isolate 47, 48 h; procedure, shortened: as §1
Candida albicans [5] = assay: Antimicrobial activity against Candida albicans isolate 48 after 48 hrs by microdilution broth method; type: functional; settings: isolate 48, 48 h; procedure, shortened: as §1
Pichia kudriavzevii [6] = assay: Antimicrobial activity against Candida krusei isolate 31 after 48 hrs by microdilution broth method; type: functional; settings: isolate 31, 48 h; procedure, shortened: as §1
Pichia kudriavzevii [7] = assay: Antimicrobial activity against Candida krusei isolate 43 after 48 hrs by microdilution broth method; type: functional
Pichia kudriavzevii [8] = assay: Antimicrobial activity against Candida krusei isolate 48 after 48 hrs by microdilution broth method; type: functional
Candida tropicalis [9] = assay: Antimicrobial activity against Candida tropicalis isolate 33 after 48 hrs by microdilution broth method; type: functional; settings: isolate 33, 48 h; procedure, shortened: as §1
Candida tropicalis [10] = assay: Antimicrobial activity against Candida tropicalis isolate 11 after 48 hrs by microdilution broth method; type: functional; settings: isolate 11, 48 h; procedure, shortened: as §1
Candida tropicalis [11] = assay: Antimicrobial activity against Candida tropicalis isolate 22 after 48 hrs by microdilution broth method; type: functional; settings: isolate 22, 48 h; procedure, shortened: as §1
Nakaseomyces glabratus [12] = assay: Antimicrobial activity against Candida glabrata isolate 30 after 48 hrs by microdilution broth method; type: functional; procedure, shortened: as §1
Nakaseomyces glabratus [13] = assay: Antimicrobial activity against Candida glabrata isolate 32 after 48 hrs by microdilution broth method; type: functional; settings: isolate 32, 48 h; procedure, shortened: as §1
Nakaseomyces glabratus [14] = assay: Antimicrobial activity against Candida glabrata isolate 46 after 48 hrs by microdilution broth method; type: functional; procedure, shortened: as §1
Nakaseomyces glabratus [15] = assay: Antimicrobial activity against Candida glabrata isolate 49 after 48 hrs by microdilution broth method; type: functional; procedure, shortened: as §1
Candida parapsilosis [16] = assay: Antimicrobial activity against Candida parapsilosis isolate 26 after 48 hrs by microdilution broth method; type: functional; settings: Lodderomyces parapsilosis, isolate 26, 48 h; procedure, shortened: as §1
Candida parapsilosis [17] = assay: Antimicrobial activity against Candida parapsilosis isolate 44 after 48 hrs by microdilution broth method; type: functional; settings: Lodderomyces parapsilosis, isolate 44, 48 h; procedure, shortened: as §1
Candida parapsilosis [18] = assay: Antimicrobial activity against Candida parapsilosis isolate 19 after 48 hrs by microdilution broth method; type: functional; settings: Lodderomyces parapsilosis, isolate 19, 48 h; procedure, shortened: as §1
[19] = test system: Cryptococcus deneoformans; assay: Antimicrobial activity against Cryptococcus neoformans var. neoformans isolate 14 after 48 hrs by microdilution broth method; type: functional; settings: isolate 14, 48 h; procedure, shortened: as §1
[20] = test system: Cryptococcus deneoformans; assay: Antimicrobial activity against Cryptococcus neoformans var. neoformans isolate 27 after 48 hrs by microdilution broth method; type: functional; settings: isolate 27, 48 h; procedure, shortened: as §1
[21] = test system: Cryptococcus deneoformans; assay: Antimicrobial activity against Cryptococcus neoformans var. neoformans isolate 30 after 48 hrs by microdilution broth method; type: functional; settings: isolate 30, 48 h; procedure, shortened: as §1
[22] = test system: Cryptococcus deneoformans; assay: Antimicrobial activity against Cryptococcus neoformans var. neoformans isolate 25 after 48 hrs by microdilution broth method; type: functional; settings: isolate 25, 48 h; procedure, shortened: as §1
Pichia kudriavzevii [23] = assay: Antimicrobial activity against Candida krusei ATCC 6258 after 48 hrs by microdilution broth method; type: functional; settings: ATCC 6258, 48 h
Escherichia coli = assay: Antimicrobial activity against Escherichia coli isolate after 24 hrs by microdilution broth method
Proteus mirabilis = assay: Antimicrobial activity against Proteus mirabilis isolate after 24 hrs by microdilution broth method
Pseudomonas aeruginosa [24] = assay: Antimicrobial activity against Pseudomonas aeruginosa isolate 1 after 24 hrs by microdilution broth method; settings: isolate 1, 24 h
Pseudomonas aeruginosa [25] = assay: Antimicrobial activity against Pseudomonas aeruginosa isolate 2 after 24 hrs by microdilution broth method; settings: isolate 2, 24 h
Staphylococcus aureus [26] = assay: Antimicrobial activity against methicillin-resistant Staphylococcus aureus isolate after 24 hrs by microdilution broth method
Staphylococcus aureus [27] = assay: Antimicrobial activity against methicillin-susceptible Staphylococcus aureus isolate after 24 hrs by microdilution broth method

Structure (SMILES) | MIC (Candida parapsilosis [1]) | MIC (Candida albicans [2]) | MIC (Candida albicans [3]) | MIC (Candida albicans [4]) | MIC (Candida albicans [5]) | MIC (Pichia kudriavzevii [6]) | MIC (Pichia kudriavzevii [7]) | MIC (Pichia kudriavzevii [8]) | MIC (Candida tropicalis [9]) | MIC (Candida tropicalis [10]) | MIC (Candida tropicalis [11]) | MIC (Nakaseomyces glabratus [12]) | MIC (Nakaseomyces glabratus [13]) | MIC (Nakaseomyces glabratus [14]) | MIC (Nakaseomyces glabratus [15]) | MIC (Candida parapsilosis [16]) | MIC (Candida parapsilosis [17]) | MIC (Candida parapsilosis [18]) | MIC [19] | MIC [20] | other results
Cc1cc(-c2nn(C)c(C)c2/[N+]([O-])=N/C#N)no1 | 128 µg/mL (≈ 520 µM) | 128 µg/mL (≈ 520 µM) | 128 µg/mL (≈ 520 µM) | > 128 µg/mL | > 128 µg/mL | 128 µg/mL (≈ 520 µM) | 64 µg/mL (≈ 260 µM) | 128 µg/mL (≈ 520 µM) | > 128 µg/mL | > 128 µg/mL | > 128 µg/mL | 128 µg/mL (≈ 520 µM) | 64 µg/mL (≈ 260 µM) | 128 µg/mL (≈ 520 µM) | 128 µg/mL (≈ 520 µM) | 128 µg/mL (≈ 520 µM) | 128 µg/mL (≈ 520 µM) | 128 µg/mL (≈ 520 µM) | 4 µg/mL (≈ 16.2 µM) | 4 µg/mL (≈ 16.2 µM) | MIC [21]: 8 µg/mL (≈ 32.5 µM); MIC [22]: 8 µg/mL (≈ 32.5 µM); MIC (Pichia kudriavzevii [23]): 64 µg/mL (≈ 260 µM); MIC (Escherichia coli): > 128 µg/mL; MIC (Proteus mirabilis): > 128 µg/mL; MIC (Pseudomonas aeruginosa [24]): > 128 µg/mL; MIC (Pseudomonas aeruginosa [25]): > 128 µg/mL; MIC (Staphylococcus aureus [26]): 8 µg/mL (≈ 32.5 µM); MIC (Staphylococcus aureus [27]): 16 µg/mL (≈ 65 µM)
Cc1cc(-c2nn(C)c(C)c2/[N+]([O-])=N/C#N)on1 | 128 µg/mL (≈ 520 µM) | 128 µg/mL (≈ 520 µM) | 64 µg/mL (≈ 260 µM) | 128 µg/mL (≈ 520 µM) | 128 µg/mL (≈ 520 µM) | 64 µg/mL (≈ 260 µM) | 32 µg/mL (≈ 130 µM) | 64 µg/mL (≈ 260 µM) | 128 µg/mL (≈ 520 µM) | 128 µg/mL (≈ 520 µM) | > 128 µg/mL | 128 µg/mL (≈ 520 µM) | 32 µg/mL (≈ 130 µM) | 128 µg/mL (≈ 520 µM) | 128 µg/mL (≈ 520 µM) | 128 µg/mL (≈ 520 µM) | 128 µg/mL (≈ 520 µM) | 128 µg/mL (≈ 520 µM) | 2 µg/mL (≈ 8.12 µM) | 2 µg/mL (≈ 8.12 µM) | MIC [21]: 2 µg/mL (≈ 8.12 µM); MIC [22]: 2 µg/mL (≈ 8.12 µM); MIC (Pichia kudriavzevii [23]): 32 µg/mL (≈ 130 µM); MIC (Escherichia coli): > 128 µg/mL; MIC (Proteus mirabilis): > 128 µg/mL; MIC (Pseudomonas aeruginosa [24]): > 128 µg/mL; MIC (Pseudomonas aeruginosa [25]): > 128 µg/mL; MIC (Staphylococcus aureus [26]): 2 µg/mL (≈ 8.12 µM); MIC (Staphylococcus aureus [27]): 4 µg/mL (≈ 16.2 µM)
Cc1c(/[N+]([O-])=N/C#N)c(-c2cccs2)nn1C | 16 µg/mL (≈ 64.7 µM) | 1 µg/mL (≈ 4.04 µM) | 0.5 µg/mL (≈ 2.02 µM) | 1 µg/mL (≈ 4.04 µM) | 1 µg/mL (≈ 4.04 µM) | 0.5 µg/mL (≈ 2.02 µM) | 1 µg/mL (≈ 4.04 µM) | 0.5 µg/mL (≈ 2.02 µM) | 8 µg/mL (≈ 32.4 µM) | 8 µg/mL (≈ 32.4 µM) | 16 µg/mL (≈ 64.7 µM) | 0.25 µg/mL (≈ 1.01 µM) | 0.25 µg/mL (≈ 1.01 µM) | 0.25 µg/mL (≈ 1.01 µM) | 0.25 µg/mL (≈ 1.01 µM) | 8 µg/mL (≈ 32.4 µM) | 8 µg/mL (≈ 32.4 µM) | 16 µg/mL (≈ 64.7 µM) | 2 µg/mL (≈ 8.09 µM) | 2 µg/mL (≈ 8.09 µM) | MIC [21]: 2 µg/mL (≈ 8.09 µM); MIC [22]: 2 µg/mL (≈ 8.09 µM); MIC (Pichia kudriavzevii [23]): 0.5 µg/mL (≈ 2.02 µM); MIC (Escherichia coli): > 128 µg/mL; MIC (Proteus mirabilis): > 128 µg/mL; MIC (Pseudomonas aeruginosa [24]): > 128 µg/mL; MIC (Pseudomonas aeruginosa [25]): > 128 µg/mL; MIC (Staphylococcus aureus [26]): 4 µg/mL (≈ 16.2 µM); MIC (Staphylococcus aureus [27]): 8 µg/mL (≈ 32.4 µM)
Cc1cc(-c2nn(C)c(C)c2/[N+]([O-])=N/C#N)nn1C | > 128 µg/mL | 64 µg/mL (≈ 247 µM) | > 128 µg/mL | > 128 µg/mL | > 128 µg/mL | > 128 µg/mL | > 128 µg/mL | > 128 µg/mL | > 128 µg/mL | > 128 µg/mL | > 128 µg/mL | > 128 µg/mL | > 128 µg/mL | > 128 µg/mL | > 128 µg/mL | > 128 µg/mL | > 128 µg/mL | > 128 µg/mL | 16 µg/mL (≈ 61.7 µM) | 16 µg/mL (≈ 61.7 µM) | MIC [21]: 16 µg/mL (≈ 61.7 µM); MIC [22]: 16 µg/mL (≈ 61.7 µM); MIC (Pichia kudriavzevii [23]): > 128 µg/mL; MIC (Escherichia coli): > 128 µg/mL; MIC (Proteus mirabilis): > 128 µg/mL; MIC (Pseudomonas aeruginosa [24]): > 128 µg/mL; MIC (Pseudomonas aeruginosa [25]): > 128 µg/mL; MIC (Staphylococcus aureus [26]): 32 µg/mL (≈ 123 µM); MIC (Staphylococcus aureus [27]): 32 µg/mL (≈ 123 µM)
Cc1c(/[N+]([O-])=N/C#N)c(-c2ccccn2)nn1C | 128 µg/mL (≈ 528 µM) | 64 µg/mL (≈ 264 µM) | 16 µg/mL (≈ 66 µM) | 128 µg/mL (≈ 528 µM) | 128 µg/mL (≈ 528 µM) | 16 µg/mL (≈ 66 µM) | 16 µg/mL (≈ 66 µM) | 8 µg/mL (≈ 33 µM) | 128 µg/mL (≈ 528 µM) | 128 µg/mL (≈ 528 µM) | 128 µg/mL (≈ 528 µM) | 64 µg/mL (≈ 264 µM) | 4 µg/mL (≈ 16.5 µM) | 64 µg/mL (≈ 264 µM) | 128 µg/mL (≈ 528 µM) | 128 µg/mL (≈ 528 µM) | 128 µg/mL (≈ 528 µM) | 128 µg/mL (≈ 528 µM) | 16 µg/mL (≈ 66 µM) | 16 µg/mL (≈ 66 µM) | MIC [21]: 8 µg/mL (≈ 33 µM); MIC [22]: 8 µg/mL (≈ 33 µM); MIC (Pichia kudriavzevii [23]): 16 µg/mL (≈ 66 µM); MIC (Escherichia coli): > 128 µg/mL; MIC (Proteus mirabilis): > 128 µg/mL; MIC (Pseudomonas aeruginosa [24]): > 128 µg/mL; MIC (Pseudomonas aeruginosa [25]): > 128 µg/mL; MIC (Staphylococcus aureus [26]): 32 µg/mL (≈ 132 µM); MIC (Staphylococcus aureus [27]): 64 µg/mL (≈ 264 µM)
